According to ChEMBL document CHEMBL3421593, “Design, synthesis, and biological evaluation of ring-constrained novobiocin analogues as hsp90 C-terminal inhibitors” (ACS Med Chem Lett, 2015):
Active and inactive are the calls of the source. No cut-off for these calls is given here.

Assays:
MCF7 [1] = assay: Antiproliferative activity against human MCF7 cells; assay type: functional, cell-based
How it was run: (§1)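 Breast cancer lines used were SKBr3 (estrogen receptor negative, Her2 overexpressing) and MCF-7 (estrogen receptor positive). Values are mean ± standard deviation from at least two separate experiments, each performed in triplicate.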

[2] = Antiproliferative activity against human SKBR3 cells; assay type: functional, cell-based; conditions: SK-BR-3; how it was run: as §1
[3] = molecular target: T1, Heat shock protein HSP90 (Homo sapiens) (UniProt P07900+P08238); assay: Inhibition of HSP90 in human MCF7 cells assessed as induction of Akt protein degradation at 5 times antiproliferative IC50 level incubated for 24 hrs by Western blotting method; assay type: cell-based
[4] = molecular target: T1, Heat shock protein HSP90 (Homo sapiens); assay: Inhibition of HSP90 in human MCF7 cells assessed as induction of Her2 protein degradation at 5 times antiproliferative IC50 level incubated for 24 hrs by Western blotting method; assay type: cell-based
[5] = molecular target: T1, Heat shock protein HSP90 (Homo sapiens); assay: Inhibition of HSP90 in human MCF7 cells assessed as induction of Raf1 protein degradation at 0.5 times antiproliferative IC50 level incubated for 24 hrs by Western blotting method; assay type: cell-based
[6] = molecular target: T1, Heat shock protein HSP90 (Homo sapiens); assay: Inhibition of HSP90 in human MCF7 cells assessed as induction of Her2 protein degradation at 0.5 times antiproliferative IC50 level incubated for 24 hrs by Western blotting method; assay type: cell-based
[7] = molecular target: T1, Heat shock protein HSP90 (Homo sapiens); assay: Inhibition of HSP90 in human MCF7 cells assessed as induction of Akt protein degradation at 0.5 times antiproliferative IC50 level incubated for 24 hrs by Western blotting method; assay type: cell-based
[8] = molecular target: T1, Heat shock protein HSP90 (Homo sapiens); assay: Inhibition of HSP90 in human MCF7 cells assessed as induction of Raf1 protein degradation at 5 times antiproliferative IC50 level incubated for 24 hrs by Western blotting method; assay type: cell-based
MCF7 [9] = assay: Effect on HSP90 protein expression in human MCF7 cells at 0.2 to 10 uM incubated for 24 hrs by Western blotting method; assay type: cell-based; conditions: mcf7, 24 h
[10] = molecular target: T1, Heat shock protein HSP90 (Homo sapiens); assay: Inhibition of HSP90 in human MCF7 cells assessed as induction of Akt protein degradation at 0.2 to 10 uM incubated for 24 hrs by Western blotting method; assay type: cell-based
[11] = molecular target: T1, Heat shock protein HSP90 (Homo sapiens); assay: Inhibition of HSP90 in human MCF7 cells assessed as induction of Her2 protein degradation at 0.2 to 10 uM incubated for 24 hrs by Western blotting method; assay type: cell-based
[12] = molecular target: T1, Heat shock protein HSP90 (Homo sapiens); assay: Inhibition of HSP90 in human MCF7 cells assessed as induction of Raf1 protein degradation at 0.2 to 10 uM incubated for 24 hrs by Western blotting method; assay type: cell-based
MCF7 [13] = assay: Effect on actin protein expression in human MCF7 cells at 0.2 to 10 uM incubated for 24 hrs by Western blotting method; assay type: cell-based; conditions: mcf7, 24 h

SMILES	IC50 (MCF7 [1]) [µM]	IC50 [2] [µM]	further results
COc1cccc(-c2cc(C(=O)Nc3cc4ccc5c(c4oc3=O)NC(=O)C(C(=O)N3CCCC3)O5)ccc2OC)c1 (stereo unspecified)	> 50	> 50	–
COc1cccc(-c2cc(C(=O)Nc3cc4ccc5c(c4oc3=O)NC(=O)C(CN3CCCC3)O5)ccc2OC)c1 (stereo unspecified)	22.9	15	–
COc1cccc(-c2cc(C(=O)Nc3cc4ccc(OCCN(C)C)c(OC)c4oc3=O)ccc2OC)c1	–	2	–
COc1cccc(-c2cc(C(=O)Nc3cc4ccc5c(c4oc3=O)NC(=O)C(Cc3ccccc3)O5)ccc2OC)c1 (stereo unspecified)	22.1	21.5	–
COc1cccc(-c2cc(C(=O)Nc3cc4ccc(O[C@H]5OC(C)(C)[C@@H](OC)[C@H](O)[C@@H]5O)c(OC)c4oc3=O)ccc2OC)c1	9	13.9	–
COc1cccc(-c2cc(C(=O)Nc3cc4ccc5c(c4oc3=O)NC(=O)C(C(N)=O)O5)ccc2OC)c1 (stereo unspecified)	33.4	> 50	–
COc1cccc(-c2cc(C(=O)Nc3cc4ccc5c(c4oc3=O)NC(=O)C(Cc3ccc(Cl)cc3)O5)ccc2OC)c1 (stereo unspecified)	> 50	> 50	–
COc1cccc(-c2cc(C(=O)Nc3cc4ccc5c(c4oc3=O)NC(=O)C(c3ccccc3)O5)ccc2OC)c1 (stereo unspecified)	> 50	48.2	–
COc1cccc(-c2cc(C(=O)Nc3cc4ccc5c(c4oc3=O)NC(=O)C(CCN3CCNCC3)O5)ccc2OC)c1 (stereo unspecified)	7.63	5.44	–
COc1cccc(-c2cc(C(=O)Nc3cc4cc(OC)c(OC(C)=O)c(C)c4oc3=O)ccc2OC)c1	–	6	–
COc1cccc(-c2cc(C(=O)Nc3cc4ccc5c(c4oc3=O)NC(=O)C(CCN3CCOCC3)O5)ccc2OC)c1 (stereo unspecified)	7.44	6.66	–
COc1cccc(-c2cc(C(=O)Nc3cc4ccc5c(c4oc3=O)NC(=O)C(CCCN3CCNCC3)O5)ccc2OC)c1 (stereo unspecified)	12.8	9.08	–
COc1cccc(-c2cc(C(=O)Nc3cc4ccc5c(c4oc3=O)NC(=O)C(CCN(C)C)O5)ccc2OC)c1 (stereo unspecified)	11.4	8.06	–
COc1cccc(-c2cc(C(=O)Nc3cc4ccc5c(c4oc3=O)NC(=O)C(CN3CCN(C(=O)OC(C)(C)C)CC3)O5)ccc2OC)c1 (stereo unspecified)	> 50	> 50	–
COc1cccc(-c2cc(C(=O)Nc3cc4ccc5c(c4oc3=O)NC(=O)C(Cc3ccc(C)cc3)O5)ccc2OC)c1 (stereo unspecified)	> 50	> 50	–

Now from value to compound, other results behind:

IC50 (MCF7 [1]) [µM]	SMILES	IC50 [2] [µM]	further results
6.12	COc1ccc(CC2Oc3ccc4cc(NC(=O)c5ccc(OC)c(-c6cccc(OC)c6)c5)c(=O)oc4c3NC2=O)cc1 (stereo unspecified)	8.37	–
1.16	COc1cccc(-c2cc(C(=O)Nc3cc4ccc5c(c4oc3=O)NC(=O)C(CCNC3CCCCC3)O5)ccc2OC)c1 (stereo unspecified)	0.78	–
5.27	COc1cccc(-c2cc(C(=O)Nc3cc4ccc5c(c4oc3=O)NC(=O)C(CN3CCNCC3)O5)ccc2OC)c1 (stereo unspecified)	5.78	–
0.35	COc1cccc(-c2cc(C(=O)Nc3cc4ccc5c(c4oc3=O)NC(=O)C(CCCNC3CCCCC3)O5)ccc2OC)c1 (stereo unspecified)	0.2	inhibition [3]: Active; inhibition [4]: Active; inhibition [5]: Active; inhibition [6]: Active; inhibition [7]: Active; inhibition [8]: Active
0.85	COc1cccc(-c2cc(C(=O)Nc3cc4ccc5c(c4oc3=O)NC(=O)C(CCCN3CCCCC3)O5)ccc2OC)c1 (stereo unspecified)	0.78	Activity (MCF7 [9]): Non-toxic; inhibition [3]: Active; inhibition [4]: Active; inhibition [5]: Active; inhibition [10]: Dose-dependent effect; inhibition [11]: Dose-dependent effect; inhibition [12]: Dose-dependent effect; Activity (MCF7 [13]): Non-toxic; inhibition [6]: Active; inhibition [7]: Active; inhibition [8]: Active
5.68	COc1cccc(-c2cc(C(=O)Nc3cc4ccc5c(c4oc3=O)NC(=O)C(CCN3CCN(C)CC3)O5)ccc2OC)c1 (stereo unspecified)	4.1	–
1.09	COc1cccc(-c2cc(C(=O)Nc3cc4ccc5c(c4oc3=O)NC(=O)C(CCNC34C[C@H]6C[C@@H](C3)C[C@@H](C4)C6)O5)ccc2OC)c1 (stereo partly specified)	0.88	–
0.72	COc1cccc(-c2cc(C(=O)Nc3cc4ccc5c(c4oc3=O)NC(=O)C(CCCN[C@]34CC6CC(C[C@@H](C6)C3)C4)O5)ccc2OC)c1 (stereo partly specified)	0.62	inhibition [3]: Active; inhibition [4]: Active; inhibition [5]: Active; inhibition [6]: Active; inhibition [7]: Active; inhibition [8]: Active
2.43	COc1cccc(-c2cc(C(=O)Nc3cc4ccc5c(c4oc3=O)NC(=O)C(CCCN3CCN(C)CC3)O5)ccc2OC)c1 (stereo unspecified)	1.76	–
1.34	COc1cccc(-c2cc(C(=O)Nc3cc4ccc5c(c4oc3=O)NC(=O)C(CCCNC3CC4CCC3C4)O5)ccc2OC)c1 (stereo unspecified)	1.26	–
5.2	COc1cccc(-c2cc(C(=O)Nc3cc4ccc5c(c4oc3=O)NC(=O)C(CCN3CCCC3)O5)ccc2OC)c1 (stereo unspecified)	3.49	–
1.53	COc1cccc(-c2cc(C(=O)Nc3cc4ccc5c(c4oc3=O)NC(=O)C(CCCCN3CCCC3)O5)ccc2OC)c1 (stereo unspecified)	2.5	–
1.22	COc1cccc(-c2cc(C(=O)Nc3cc4ccc5c(c4oc3=O)NC(=O)C(CCNC3CC4CCC3C4)O5)ccc2OC)c1 (stereo unspecified)	0.68	–
1.49	COc1cccc(-c2cc(C(=O)Nc3cc4ccc5c(c4oc3=O)NC(=O)C(CCCN3CCCC3)O5)ccc2OC)c1 (stereo unspecified)	1.02	–
1.04	COc1cccc(-c2cc(C(=O)Nc3cc4ccc5c(c4oc3=O)NC(=O)C(CCN3CCCCC3)O5)ccc2OC)c1 (stereo unspecified)	1.03	–
